In brackets after ≈: the same amount, converted by molar mass. Activity calls are given as the source filed them. The rule behind the calls is not given here.
Columns and labels:
[1] = tested on: Aggregatibacter actinomycetemcomitans; test: Evaluated for the in vitro minimum bactericidal concentration (MBC) against periopathogenic Actinobacillus actinomycetemcommitans bacteria; type: functional
Outline: (§1)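 Tube dilution test against A. actinomycetemcomitans Y4, kept in Trypticase Soy Broth with excess CaCO3. Compound stocks of 1 mg/100 μL EtOH or Me2SO were diluted at least 100-fold into 3-fold series in Bacto Anaerobe broth. Each tube got 50 μL of log-phase inoculum at 10⁸ cfu/mL and was incubated at 37 °C under anaerobic 5% CO2/10% H2/85% Ar. Values are μg/mL, consistent across triplicates.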

Porphyromonas gingivalis [2] = test: Evaluated for the in vitro minimum bactericidal concentration (MBC) against periopathogenic Bacteroides gingivalis bacteria; type: functional
Outline: (§2)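 B. gingivalis 381, maintained in Trypticase Soy Broth plus excess CaCO3, was assayed by tube dilution. Stocks of 1 mg/100 μL in EtOH or Me2SO were diluted 100-fold or more to give 3-fold dilutions in Bacto Anaerobe broth. Inoculum was 50 μL of log-phase culture at 10⁸ cfu/mL, with incubation at 37 °C anaerobically (5% CO2/10% H2/85% Ar). Concentrations are μg/mL, consistent for triplicate assays.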

Actinomyces viscosus [3] = test: Evaluated for the in vitro minimum bactericidal concentration (MBC) against periopathogenic Actinomycetes viscosus bacteria; type: functional
Outline: (§3)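 Tested against A. viscosus M100-2000, maintained in Trypticase Soy Broth with excess CaCO3, by tube dilution. EtOH or Me2SO stocks (1 mg/100 μL) were diluted at least 100-fold into 3-fold dilution series in Bacto Anaerobe broth. Tubes were seeded with 50 μL of 10⁸ cfu/mL log-phase culture and held at 37 °C in an anaerobic chamber (5% CO2, 10% H2, 85% Ar). Values are in μg/mL, consistent in triplicate.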

Actinomyces viscosus [4] = test: Evaluated for the in vitro minimum bactericidal concentration (MBC) against periopathogenic Actinomycetes viscosus bacteria; NE means not effective; type: functional, organism-based; outline: as §3
[5] = tested on: Aggregatibacter actinomycetemcomitans; test: Evaluated for the in vitro minimum bactericidal concentration (MBC) against periopathogenic Actinobacillus actinomycetemcommitans bacteria; NE means not effective; type: functional, organism-based; outline: as §1
Porphyromonas gingivalis [6] = test: Evaluated for the in vitro minimum bactericidal concentration (MBC) against periopathogenic Bacteroides gingivalis bacteria; NE means not effective; type: functional, organism-based; outline: as §2
Actinomyces viscosus [7] = test: Evaluated for the in vitro minimum bactericidal concentration (MBC) against periopathogenic Actinomycetes viscosus bacteria.; type: functional; outline: as §3
Actinomyces viscosus [8] = test: Evaluated for the in vitro minimum bactericidal concentration (MBC) against periopathogenic Actinomycetes viscosus bacteria;NE means not effective; type: functional, organism-based; outline: as §3

SMILES	MBC [1] [µg/mL]	MBC (Porphyromonas gingivalis [2]) [µg/mL]	MBC (Actinomyces viscosus [3]) [µg/mL]	MBC (Actinomyces viscosus [4])	MBC [5]	MBC (Porphyromonas gingivalis [6])	MBC (Actinomyces viscosus [7]) [µg/mL]	MBC (Actinomyces viscosus [8])
O=C(Nc1ccc(Br)cc1)c1cc(Br)cc(Br)c1O [TRIBROMSALAN]	0.5 (≈ 1.11 µM)	0.05 (≈ 0.111 µM)	1 (≈ 2.22 µM)					
CCCCCCCCC(=O)c1ccc(O)c(-c2nc3cc(C(F)(F)F)ccc3[nH]2)c1		0.1 (≈ 0.239 µM)	0.5 (≈ 1.19 µM)					
CCCCCCCCC(=O)c1ccc(O)c(-c2nc3cc(Cl)ccc3[nH]2)c1				inactive	inactive	inactive		
Oc1c(Br)cc(Br)cc1-c1nc2cc(C(F)(F)F)ccc2[nH]1	1 (≈ 2.29 µM)	0.05 (≈ 0.115 µM)	0.1 (≈ 0.229 µM)					
CCCCC(=O)c1ccc(O)c(-c2nc3cc(C(F)(F)F)ccc3[nH]2)c1		0.5 (≈ 1.38 µM)			inactive		0.5 (≈ 1.38 µM)	
CCCC(=O)c1ccc(O)c(-c2nc3cc(C(F)(F)F)ccc3[nH]2)c1	5 (≈ 14.4 µM)	0.05 (≈ 0.144 µM)	0.5 (≈ 1.44 µM)					
Oc1ccccc1-c1nc2cc(C(F)(F)F)ccc2[nH]1		50 (≈ 180 µM)			inactive			inactive
CCCCCCCC(=O)c1ccc(O)c(-c2nc3cc(Cl)ccc3[nH]2)c1				inactive				
Cc1ccc2[nH]c(-c3ccccc3O)nc2c1	1 (≈ 4.46 µM)	1 (≈ 4.46 µM)		inactive				
CCCCCCC(=O)c1ccc(O)c(-c2nc3cc(Cl)ccc3[nH]2)c1				inactive	inactive	inactive		
CN(C)[C@@H]1C(O)=C(C(N)=O)C(=O)[C@@]2(O)C(O)=C3C(=O)c4c(O)cccc4[C@@](C)(O)[C@H]3C[C@@H]12 [TETRACYCLINE]	0.5 (≈ 1.13 µM)	0.05 (≈ 0.113 µM)	0.5 (≈ 1.13 µM)					
CCCCCCCCC(=O)c1ccc(O)c(-c2nc3cc(C)ccc3[nH]2)c1			10 (≈ 27.4 µM)		inactive			
CCCCCC(=O)c1ccc(O)c(-c2nc3cc(C(F)(F)F)ccc3[nH]2)c1		0.1 (≈ 0.266 µM)	0.5 (≈ 1.33 µM)		inactive			
CCCCCCCC(=O)c1ccc(O)c(-c2nc3cc(C(F)(F)F)ccc3[nH]2)c1		0.5 (≈ 1.24 µM)	0.5 (≈ 1.24 µM)		inactive			
Oc1c(Br)cc(Br)cc1-c1nc2cc(Cl)ccc2[nH]1	5 (≈ 12.4 µM)	0.05 (≈ 0.124 µM)	0.5 (≈ 1.24 µM)					
CCCCCCCCCC(=O)c1ccc(O)c(-c2nc3cc(C(F)(F)F)ccc3[nH]2)c1				inactive	inactive	inactive		
CCCCCCC(=O)c1ccc(O)c(-c2nc3cc(C)ccc3[nH]2)c1				inactive	inactive	inactive		
CCCCCCC(=O)c1ccc(O)c(-c2nc3cc(C(F)(F)F)ccc3[nH]2)c1		0.05 (≈ 0.128 µM)	0.5 (≈ 1.28 µM)		inactive			
CCCCCCCCC(=O)c1ccc(O)c(-c2nc3cc([N+](=O)[O-])ccc3[nH]2)c1				inactive	inactive	inactive		
N=C(NCCCCCCNC(=N)NC(=N)Nc1ccc(Cl)cc1)NC(=N)Nc1ccc(Cl)cc1 [CHLORHEXIDINE]	0.5 (≈ 0.989 µM)	0.05 (≈ 0.0989 µM)	0.5 (≈ 0.989 µM)					

From ChEMBL document CHEMBL1123582, “Substituted 2-(2-hydroxyphenyl)benzimidazoles as potential agents for the control of periodontal diseases” (1987)
